pIC50: −log10 of the molar value. The source made the active and inactive calls. The calls are words filed in the database; no cut-off is given here.
Key:
[1] = biological target: T1, Serine/threonine-protein kinase Chk1 (Homo sapiens, UniProt O14757); experiment: Inhibition of human Chk1
T1 sequence (O14757 whole entry): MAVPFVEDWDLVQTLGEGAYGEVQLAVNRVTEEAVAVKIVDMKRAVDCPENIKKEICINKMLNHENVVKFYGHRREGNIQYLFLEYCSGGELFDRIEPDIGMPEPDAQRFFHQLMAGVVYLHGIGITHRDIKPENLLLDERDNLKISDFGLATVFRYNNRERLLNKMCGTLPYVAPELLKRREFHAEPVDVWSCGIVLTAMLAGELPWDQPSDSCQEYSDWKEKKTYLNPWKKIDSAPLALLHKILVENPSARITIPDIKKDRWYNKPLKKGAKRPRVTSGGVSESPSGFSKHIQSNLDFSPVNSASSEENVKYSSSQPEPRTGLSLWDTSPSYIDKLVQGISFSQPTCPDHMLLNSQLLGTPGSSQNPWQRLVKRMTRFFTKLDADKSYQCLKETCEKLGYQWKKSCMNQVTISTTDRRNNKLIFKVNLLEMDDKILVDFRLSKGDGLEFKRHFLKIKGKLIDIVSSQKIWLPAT
How it was run: (§1)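 Chk1, commercial or GST-Chk1 purified from baculovirus-infected Sf9 cell extracts. Percent inhibition measured at a single compound concentration; IC50 also determined.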

L1210 = experiment: Antiproliferative activity against mouse L1210 cells by microculture tetrazolium assay; type: functional, cell-based
How it was run: (§2)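 Cells grown in RPMI 1640 with 10% fetal calf serum, 2 mM L-glutamine, penicillin/streptomycin and 10 mM HEPES (pH 7.4). Continuous exposure to graded compound concentrations for four doubling times. MTT (5 mg/mL) added, 4 h at 37 °C, formazan dissolved in DMSO, optical density read. IC50 is the concentration halving optical density relative to untreated controls.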

HT-29 = experiment: Antiproliferative activity against human HT29 cells microculture tetrazolium assay; type: functional, cell-based; how it was run: as §2
[2] = biological target: T2, Serine/threonine-protein kinase Chk1 (Homo sapiens) (UniProt O14757); experiment: Inhibition of human Chk1 at 10 uM; how it was run: as §1
T2 sequence (whole entry): T1 sequence (O14757 whole entry)

[3] = Antiproliferative activity against human […] cells microculture tetrazolium assay; type: functional, cell-based; how it was run: as §2
[4] = biological target: Proto-oncogene tyrosine-protein kinase Src (Homo sapiens) (UniProt P12931); experiment: Inhibition of Src kinase at 10 uM
Proto-oncogene tyrosine-protein kinase Src (Homo sapiens), sequence (P12931 2-536 limits assumed): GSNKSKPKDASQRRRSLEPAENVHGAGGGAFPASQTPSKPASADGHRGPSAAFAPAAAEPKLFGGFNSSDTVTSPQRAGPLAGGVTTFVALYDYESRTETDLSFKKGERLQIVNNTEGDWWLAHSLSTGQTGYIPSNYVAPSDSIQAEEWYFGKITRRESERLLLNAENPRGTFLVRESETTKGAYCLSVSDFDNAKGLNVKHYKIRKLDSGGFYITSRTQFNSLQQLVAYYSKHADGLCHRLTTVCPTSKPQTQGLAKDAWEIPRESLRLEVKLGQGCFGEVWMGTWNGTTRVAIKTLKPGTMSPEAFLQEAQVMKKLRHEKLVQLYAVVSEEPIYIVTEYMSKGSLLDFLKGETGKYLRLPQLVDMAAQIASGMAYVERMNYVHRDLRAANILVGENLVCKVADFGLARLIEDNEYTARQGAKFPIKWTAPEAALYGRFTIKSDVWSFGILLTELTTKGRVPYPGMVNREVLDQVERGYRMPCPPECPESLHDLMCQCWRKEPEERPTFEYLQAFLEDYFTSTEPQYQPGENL
How it was run: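 Radiometric Src kinase assay. 20 min at 30 °C, stopped with 0.85% orthophosphoric acid, captured on phosphocellulose filter, washed with orthophosphoric acid, dried with acetone.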

| SMILES | pIC50 [1] | pIC50 (L1210) | pIC50 (HT-29) | inhibition [2] [%] | Activity [2] | inhibition [4] [%] | pIC50 [3] |
| --- | --- | --- | --- | --- | --- | --- | --- |
| O=C1NC(=O)c2c1c1c(c3c2[nH]c2ccccc23)CNC1=O | 6.43 | 4.33 | < 4.00 | 71.7 |  |  | 4.23 |
| O=C1NC(=O)C2C1c1[nH]c3ccccc3c1C1C(=O)OC(=O)C12 (stereo unspecified) |  | 5.24 | 5.21 | 10.6 |  |  |  |
| O=C1NC(=O)c2c1c1c3ccccc3[nH]c1n1cncc21 [ISOGRANULATIMIDE] |  |  |  |  |  |  | 4.89 |
| CCOC(=O)c1cc2c(c3c1[nH]c1ccccc13)C(=O)NC2=O | < 5.30 | 5.24 | 5.40 | 71.7 |  |  | 5.64 |
| O=c1[nH]c(=O)c2c1c1[nH]c3ccccc3c1c1c(=O)oc(=O)c21 |  | 4.92 | 4.48 |  | inactive |  | 4.97 |
| O=C1NC(=O)c2c1c1c(c3c2[nH]c2ccccc23)C(=O)NC1 | 7.30 | 4.34 | 5.09 | 85.4 |  |  | 4.99 |
| O=C1NC(=O)c2c1c1[nH]cnc1c1[nH]c3ccccc3c21 [GRANULATIMIDE] |  |  |  |  |  |  | 5.21 |
| CCOC(=O)c1c2c(c3[nH]c4ccccc4c3c1O)C(=O)NC2=O |  | 4.24 | 4.07 |  | inactive |  | 4.47 |

More lines, in order of rising pIC50 (L1210), values ahead:

| pIC50 [1] | pIC50 (L1210) | pIC50 (HT-29) | inhibition [2] [%] | Activity [2] | inhibition [4] [%] | SMILES | pIC50 [3] |
| --- | --- | --- | --- | --- | --- | --- | --- |
|  | 4.26 | 4.33 | 11 |  |  | O=C1NC(=O)c2c1cc(O)c1c2[nH]c2ccccc21 | 4.46 |
|  | 4.97 | 4.50 |  | inactive |  | CCOC(=O)c1c2c(c3[nH]c4ccccc4c3c1O)C(=O)N(CO)C2=O | 4.94 |
| 6.68 | 5.26 | 5.41 | 72.4 |  | 11.5 | CCOC(=O)c1cc2c(c3c1[nH]c1ccccc13)C(=O)N(CO)C2=O | 5.54 |
|  | 5.31 | 5.19 | 45.3 |  |  | CCOC(=O)c1cc2c(c3[nH]c4ccccc4c13)C(=O)NC2=O | 5.42 |

— ChEMBL document CHEMBL1149763, “Synthesis, in vitro antiproliferative activities, and Chk1 inhibitory properties of pyrrolo[3,4-a]carbazole-1,3-diones, pyrrolo[3,4-c]carbazole-1,3-diones, and 2-aminopyridazino[3,4-a]pyrrolo[3,4-c]carbazole-1,3,4,7-tetraone” (Eur J Med Chem, 2008)
